In ChEMBL document CHEMBL1143366, “Synthesis and antitumor activity of novel enediyne-linked pyrrolo[2,1-c][1,4]benzodiazepine hybrids” (Bioorg Med Chem, 2009):
Calls of active or inactive are those of the source. No cut-off for these calls is given here.

How the values were obtained:
A2058 = assay: Cytotoxicity against human A2058 cells assessed as survival at 4 uM after 24 hrs by MTT assay; type: functional; conditions: A2058, 24 h, read-out: Survival
Outline: (§1)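 Cells seeded at 2500 cells/well, incubated overnight, then exposed to agents at 4 µM for 24 h. Medium replaced with MTT dye, 2 h at 37 °C. Formazan dissolved in DMSO, absorbance read at 540 nm. Survival expressed as % of untreated control.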

[1] = Cytotoxicity against human 293T cells assessed as survival at 4 uM after 24 hrs by MTT assay; type: cell-based, HEK-293T; conditions: read-out: Survival; outline: as §1
NCI-H1355 = assay: Cytotoxicity against human NCI-H1355 cells assessed as survival at 4 uM after 24 hrs by MTT assay; type: functional; conditions: NCI-H1355, 24 h, read-out: Survival; outline: as §1
MCF7 [2] = assay: Cytotoxicity against human MCF7 cells assessed as survival at 4 uM after 24 hrs by MTT assay; type: functional; conditions: MCF7, 24 h, read-out: Survival; outline: as §1
[3] = Cell cycle arrest in human 293T cells assessed as accumulation at sub-G1 phase at 4 uM after 24 hrs using propidium iodide staining by FACS; type: functional, cell-based; conditions: HEK-293T
Outline: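 293T cells exposed to 4 µM agents for 24 h, harvested by trypsinization and fixed in 50% cold ethanol at −20 °C. Washed in PBS, then RNase A (100 µg/mL) for 20 min at 37 °C. DNA content of 10,000 events read by flow cytometry. Result is % of cells in the sub-G1 peak.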

A-375 = assay: Cytotoxicity against human A375 cells assessed as survival at 4 uM after 24 hrs by MTT assay; type: functional; conditions: A-375, 24 h, read-out: Survival; outline: as §1
HEK-293T [4] = assay: Induction of apoptosis in human 293T cells assessed as change in morphology at 4 uM after 24 hrs; type: functional, cell-based
Outline: (§2)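 293T cells (5×10⁵/well) were grown for one day, then treated for 24 h with 4 µM agent or graded concentrations. Morphology was photographed by phase-contrast microscopy at 200×.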

HEK-293T [5] = assay: Induction of apoptosis in human 293T cells at 4 uM after 24 hrs using annexin V-FITC staining by FACS; type: functional
Outline: (§3)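 293T cells were treated for 24 h with 4 µM agent or graded concentrations, then harvested by trypsinization and centrifugation. Annexin V-FITC was added to 10⁶ cells per sample, with simultaneous PI staining. About 10,000 cells per group were analysed by flow cytometry, with annexin V⁺/PI⁻ scored as early apoptotic.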

HEK-293T [6] = assay: Induction of apoptosis in human 293T cells assessed as decrease in p53 protein expression at 4 uM after 24 hrs by Western blot analysis; type: functional, cell-based
Outline: (§4)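 293T cells were exposed for 24 h to graded concentrations (0, 1, 2 and 4 µM shown) or to 4 µM agent. Cell lysates were immunoblotted for caspase-3 (CPP32) and p53, with actin as the loading control. Primary antibody ran 2 h at room temperature or overnight at 4 °C, then HRP secondary 1 h at room temperature, with chemiluminescent detection.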

HEK-293T [7] = assay: Induction of apoptosis in human 293T cells assessed as degradation of caspase 3 at 4 uM after 24 hrs by Western blot analysis; type: functional, cell-based; outline: as §4
CCRF-CEM = assay: Cytotoxicity against human CCRF-CEM cells after 24 hrs by MTT assay; type: functional
MOLT-4 = assay: Cytotoxicity against human MOLT4 cells after 24 hrs by MTT assay; type: functional; conditions: MOLT-4, 24 h
RPMI-8226 = assay: Cytotoxicity against human RPMI8226 cells after 24 hrs by MTT assay; type: functional; conditions: RPMI-8226, 24 h
SW-620 = assay: Cytotoxicity against human SW620 cells after 24 hrs by MTT assay; type: functional; conditions: SW-620, 24 h
SK-MEL-2 = assay: Cytotoxicity against human SK-MEL-2 cells after 24 hrs by MTT assay; type: functional; conditions: SK-MEL-2, 24 h
IGROV-1 = assay: Cytotoxicity against human IGROV1 cells after 24 hrs by MTT assay; type: functional; conditions: IGROV-1, 24 h
OVCAR-3 = assay: Cytotoxicity against human OVCAR-3 cells after 24 hrs by MTT assay; type: functional; conditions: OVCAR-3, 24 h
OVCAR-8 = assay: Cytotoxicity against human OVCAR8 cells after 24 hrs by MTT assay; type: functional; conditions: OVCAR-8, 24 h
CAKI-1 = assay: Cytotoxicity against human Caki1 cells after 24 hrs by MTT assay; type: functional; conditions: CAKI-1, 24 h
RXF 393 = assay: Cytotoxicity against human RXF393 cells after 24 hrs by MTT assay; type: functional; conditions: RXF 393, 24 h
MCF7 [8] = assay: Cytotoxicity against human MCF7 cells after 24 hrs by MTT assay; type: functional; conditions: MCF7, 24 h
MDA-MB-435 = assay: Cytotoxicity against human MDA-MB-435 cells after 24 hrs by MTT assay; type: functional; conditions: MDA-MB-435, 24 h
BT-549 = assay: Cytotoxicity against human BT549 cells after 24 hrs by MTT assay; type: functional; conditions: BT-549, 24 h
T47D = assay: Cytotoxicity against human T47D cells after 24 hrs by MTT assay; type: functional
HEK-293T [9] = assay: Induction of apoptosis in human 293T cells assessed as change in morphology after 24 hrs; type: functional, cell-based; outline: as §2
HEK-293T [10] = assay: Induction of apoptosis in human 293T cells assessed as early apoptotic cells at 1 uM after 24 hrs using annexin V-FITC/propidium iodide staining by FACS; type: functional; outline: as §3
HEK-293T [11] = assay: Induction of apoptosis in human 293T cells assessed as necrotic cells at 1 uM after 24 hrs using annexin V-FITC/propidium iodide staining by FACS; type: functional; outline: as §3
HEK-293T [12] = assay: Induction of apoptosis in human 293T cells assessed as early apoptotic cells at 2 uM after 24 hrs using annexin V-FITC/propidium iodide staining by FACS; type: functional; outline: as §3
HEK-293T [13] = assay: Induction of apoptosis in human 293T cells assessed as necrotic cells at 2 uM after 24 hrs using annexin V-FITC/propidium iodide staining by FACS; type: functional; outline: as §3
HEK-293T [14] = assay: Induction of apoptosis in human 293T cells assessed as early apoptotic cells at 4 uM after 24 hrs using annexin V-FITC/propidium iodide staining by flow cytometry; type: functional; outline: as §3
HEK-293T [15] = assay: Induction of apoptosis in human 293T cells assessed as necrotic cells at 4 uM after 24 hrs using annexin V-FITC/propidium iodide staining by flow cytometry; type: functional; outline: as §3
HEK-293T [16] = assay: Induction of apoptosis in human 293T cells assessed as decrease in p53 protein expression at 1 uM after 24 hrs by Western blot analysis; type: functional, cell-based; outline: as §4
HEK-293T [17] = assay: Induction of apoptosis in human 293T cells assessed as degradation of caspase 3 after 24 hrs by Western blot analysis; type: functional, cell-based; outline: as §4
HEK-293T [18] = assay: Induction of apoptosis in human 293T cells assessed as DNA repair deficiency at > 2 uM; type: functional, cell-based; outline: as §4

COc1cc2c(cc1O)N=C[C@@H]1CCCN1C2=O
viability at 4 µM (A2058): 63.4% | viability at 24 h, 4 µM [1]: 68.9% | viability at 4 µM (NCI-H1355): 73.9% | viability at 4 µM (MCF7 [2]): 72.3% | Activity [3]: 10% | viability at 4 µM (A-375): 50.2%

COc1cc2c(cc1OCCCCCCNC(=O)c1cc3ccccc3[nH]1)N=C[C@@H]1CCCN1C2=O
Activity (HEK-293T [4]): Active | Activity (HEK-293T [5]): 19.4% | Activity (HEK-293T [6]): Active | Activity (HEK-293T [7]): Active

COc1cc2c(cc1OCC=CCOCCC#Cc1ccccc1C#Cc1ccccc1)N=C[C@@H]1CCCN1C2=O
viability at 4 µM (A2058): 84.5% | viability at 24 h, 4 µM [1]: 60.7% | viability at 4 µM (NCI-H1355): 71% | viability at 4 µM (MCF7 [2]): 83.8% | Activity [3]: 13.3% | viability at 4 µM (A-375): 85.7%

COc1cc2c(cc1OC/C=C/COCCC#Cc1ccccc1C#Cc1ccccc1)N=C[C@@H]1CCCN1C2=O
viability at 4 µM (A2058): 46.2% | viability at 24 h, 4 µM [1]: 35.2% | viability at 4 µM (NCI-H1355): 85.2% | viability at 4 µM (MCF7 [2]): 59.2% | Activity [3]: 13.6% | viability at 4 µM (A-375): 33.4%

COc1cc2c(cc1OC/C=C\COCC#Cc1ccccc1C#Cc1ccccc1)N=C[C@@H]1CCCN1C2=O
viability at 4 µM (A2058): 39.1% | viability at 24 h, 4 µM [1]: 44% | viability at 4 µM (NCI-H1355): 44% | viability at 4 µM (MCF7 [2]): 44% | Activity [3]: 15.6% | viability at 4 µM (A-375): 33.9%

COc1cc2c(cc1OCC#Cc1ccccc1C#Cc1ccccc1)N=C[C@@H]1CCCN1C2=O
viability at 4 µM (A2058): 46.1% | viability at 24 h, 4 µM [1]: 48.9% | viability at 4 µM (NCI-H1355): 70.9% | viability at 4 µM (MCF7 [2]): 48.9% | Activity [3]: 6.3% | viability at 4 µM (A-375): 13.1%

COc1cc2c(cc1OCCCC#Cc1ccccc1C#Cc1ccccc1)N=C[C@@H]1CCCN1C2=O
viability at 4 µM (A2058): 47.2% | viability at 24 h, 4 µM [1]: 28.7% | viability at 4 µM (NCI-H1355): 87.7% | viability at 4 µM (MCF7 [2]): 49.7% | GI50 (CCRF-CEM): 422 nM | GI50 (MOLT-4): 648 nM | GI50 (RPMI-8226): 285 nM | GI50 (SW-620): 478 nM | GI50 (SK-MEL-2): 924 nM | GI50 (IGROV-1): 549 nM | GI50 (OVCAR-3): 520 nM | GI50 (OVCAR-8): 394 nM | GI50 (CAKI-1): 485 nM | GI50 (RXF 393): 686 nM | GI50 (MCF7 [8]): 305 nM | GI50 (MDA-MB-435): 468 nM | GI50 (BT-549): 641 nM | GI50 (T47D): 779 nM | Activity [3]: 14.5% | Activity (HEK-293T [9]): Dose-dependent effect | Activity (HEK-293T [10]): 2.1% | Activity (HEK-293T [11]): 13.7% | Activity (HEK-293T [12]): 2.2% | Activity (HEK-293T [13]): 14.5% | Activity (HEK-293T [14]): 1.5% | Activity (HEK-293T [15]): 17.4% | Activity (HEK-293T [5]): 25.4% | Activity (HEK-293T [16]): inactive | Activity (HEK-293T [6]): Active | Activity (HEK-293T [17]): Dose-dependent effect | Activity (HEK-293T [7]): Active | Activity (HEK-293T [18]): Active | viability at 4 µM (A-375): 22.3%

COc1cc2c(cc1OC/C=C/COCC#Cc1ccccc1C#Cc1ccccc1)N=C[C@@H]1CCCN1C2=O
viability at 4 µM (A2058): 43% | viability at 24 h, 4 µM [1]: 48.4% | viability at 4 µM (NCI-H1355): 67.4% | viability at 4 µM (MCF7 [2]): 70.4% | Activity [3]: 13.9% | viability at 4 µM (A-375): 42.9%

COc1cc2c(cc1OCCCCC#Cc1ccccc1C#Cc1ccccc1)N=C[C@@H]1CCCN1C2=O
viability at 4 µM (A2058): 49.5% | viability at 24 h, 4 µM [1]: 19.2% | viability at 4 µM (NCI-H1355): 75.2% | viability at 4 µM (MCF7 [2]): 85.2% | Activity [3]: 13.2% | viability at 4 µM (A-375): 28.3%
